Laboratory results: ChEMBL document CHEMBL1800019, “Highly potent activity of (1R,2R,6S)-3-methyl-6-(prop-1-en-2-yl)cyclohex-3-ene-1,2-diol in animal models of Parkinson's disease” (2011)
Calls of active or inactive are those of the source. The calls are words filed in the database; no cut-off is given here.

Tests used:
Mus musculus [1] = assay: Antiparkinsonian effect against MPTP-induced hypokinesia in C57/BL6 mouse assessed as number of upright postures at 20 mg/kg, po administered 15 mins after 30 mg/kg, ip MPTP challenge measured after 1.5 hrs of compound administration for 2 mins (reference value: 6.5 +/- 1.3 upright postures); type: functional, C57Bl/6
Outline: (§1)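 Male C57BL/6 mice (25–30 g) were given MPTP 0.17 mmol/kg (30 mg/kg) ip and, 15 min later, test agent 0.12 mmol/kg (20 mg/kg) po. Controls received saline. An open-field test (Tru Scan) was run 1.5 h after MPTP for 2 min, recording acts, locomotion time, distance, speed, upright postures and explored holes.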

Mus musculus [2] = assay: Antiparkinsonian effect against MPTP-induced hypokinesia in C57/BL6 mouse assessed as number of holes explored at 20 mg/kg, po administered 15 mins after 30 mg/kg, ip MPTP challenge measured after 1.5 hrs of compound administration for 2 mins (reference value: 15.6 +/- 3.3 holes explored); type: functional, C57Bl/6; outline: as §1
Mus musculus [3] = assay: Antiparkinsonian effect against MPTP-induced hypokinesia in C57/BL6 mouse assessed as number of locomotory acts at 20 mg/kg, po administered 15 mins after 30 mg/kg, ip MPTP challenge measured after 1.5 hrs of compound administration for 2 mins (reference value: 84.1 +/- 1.9 locomotor acts); type: functional, C57Bl/6; outline: as §1
Mus musculus [4] = assay: Antiparkinsonian effect against MPTP-induced hypokinesia in C57/BL6 mouse assessed as movement distance at 20 mg/kg, po administered 15 mins after 30 mg/kg, ip MPTP challenge […] for 2 mins (reference value: 276.8 +/- 27.8 cm); type: functional, C57Bl/6
Mus musculus [5] = assay: Antiparkinsonian effect against MPTP-induced hypokinesia in C57/BL6 mouse assessed as time of locomotory activity at 20 mg/kg, po administered 15 mins after 30 mg/kg, ip MPTP challenge measured after 1.5 hrs of compound administration for 2 mins (reference value: 58.3 +/- 3.9 sec); type: functional, C57Bl/6; outline: as §1
Mus musculus [6] = assay: Antiparkinsonian effect against MPTP-induced hypokinesia in C57/BL6 mouse assessed as movement speed at 20 mg/kg, po administered 15 mins after 30 mg/kg, ip MPTP challenge measured after 1.5 hrs of compound administration for 2 mins (reference value: 2.3 +/- 0.2 cm/s); type: functional, C57Bl/6; outline: as §1
Rattus norvegicus [7] = assay: Antiparkinsonian effect against MPTP-induced hypokinesia in Wistar rat assessed as number of holes explored at 10 mg/kg, po administered 30 days post 20 mg/kg, ip MPTP challenge measured on 30th day 2 hrs post compound administration for 2 mins (reference value: 4.6 +/- 0.9 holes explored); type: functional
Rattus norvegicus [8] = assay: Antiparkinsonian effect against MPTP-induced hypokinesia in Wistar rat assessed as number of upright postures at 10 mg/kg, po administered 30 days post 20 mg/kg, ip MPTP challenge measured on 30th day 2 hrs post compound administration for 2 mins (reference value: 14.6 +/- 1.8 upright postures); type: functional
Rattus norvegicus [9] = assay: Antiparkinsonian effect against MPTP-induced hypokinesia in Wistar rat assessed as time of locomotory activity at 10 mg/kg, po administered 30 days post 20 mg/kg, ip MPTP challenge measured on 30th day 2 hrs post compound administration for 2 mins (reference value: 69.7 +/- 2.1s); type: functional
Rattus norvegicus [10] = assay: Antiparkinsonian effect against MPTP-induced hypokinesia in Wistar rat assessed as movement distance at 10 mg/kg, po administered 30 days post 20 mg/kg, ip MPTP challenge measured on 30th day 2 hrs post compound administration for 2 mins (reference value: 367 +/- 21.2 cm); type: functional
Rattus norvegicus [11] = assay: Antiparkinsonian effect against MPTP-induced hypokinesia in Wistar rat assessed as number of locomotory acts at 10 mg/kg, po administered 30 days post 40 mg/kg, ip MPTP challenge measured on 30th day 2 hrs post compound administration for 2 mins (reference value: 80.3 +/- 2.5 locomotor acts)
Mus musculus [12] = assay: Antiparkinsonian effect against MPTP-induced hypokinesia in C57/BL6 mouse assessed as movement distance at 20 mg/kg, po administered 24 hrs after 4 X 20 mg/kg, ip MPTP challenge measured after 2 hrs of compound administration for 2 mins (reference value: 556.7 +/- 19.6 cm); type: functional, C57Bl/6
Mus musculus [13] = assay: Antiparkinsonian effect against MPTP-induced hypokinesia in C57/BL6 mouse assessed as movement speed at 20 mg/kg, po administered 24 hrs after 4 X 20 mg/kg, ip MPTP challenge measured after 2 hrs of compound administration for 2 mins (reference value: 4.6 +/- 0.2 cm/s); type: functional, C57Bl/6
Mus musculus [14] = assay: Antiparkinsonian effect against MPTP-induced hypokinesia in C57/BL6 mouse assessed as number of upright postures at 20 mg/kg, po administered 24 hrs after 4 X 20 mg/kg, ip MPTP challenge measured after 2 hrs of compound administration for 2 mins (reference value: 24.9 +/- 3.3 upright postures); type: functional, C57Bl/6
Rattus norvegicus [15] = assay: Antiparkinsonian effect against MPTP-induced hypokinesia in Wistar rat assessed as number of holes explored at 20 mg/kg, po administered 30 days post ip MPTP challenge measured on 30th day 2 hrs post compound administration for 2 mins (reference value: 4.6 +/- 0.9 holes explored)
Rattus norvegicus [16] = assay: Antiparkinsonian effect against MPTP-induced hypokinesia in Wistar rat assessed as number of locomotory acts at 20 mg/kg, po administered 30 days post 20 mg/kg, ip MPTP challenge measured on 30th day 2 hrs post compound administration for 2 mins (reference value: 80.3 +/- 2.5 locomotor acts); type: functional
Mus musculus [17] = assay: Antiparkinsonian effect against MPTP-induced hypokinesia in C57/BL6 mouse assessed as time of locomotory activity at 20 mg/kg, po administered 24 hrs after 4 X 20 mg/kg, ip MPTP challenge measured after 2 hrs of compound administration for 2 mins (reference value: 90.0 +/- 1.4 sec); type: functional, C57Bl/6
Rattus norvegicus [18] = assay: Antiparkinsonian effect against MPTP-induced hypokinesia in Wistar rat assessed as movement distance at 20 mg/kg, po administered 30 days post ip MPTP challenge measured on 30th day 2 hrs post compound administration for 2 mins (reference value: 367 +/- 21.2 cm)
Rattus norvegicus [19] = assay: Antiparkinsonian effect against MPTP-induced hypokinesia in Wistar rat assessed as movement speed at 20 mg/kg, po administered 30 days post ip MPTP challenge measured on 30th day 2 hrs post compound administration for 2 mins (reference value: 3.0 +/- 0.2 cm/s)
Mus musculus [20] = assay: Antiparkinsonian effect against MPTP-induced hypokinesia in C57/BL6 mouse assessed as number of locomotory acts at 20 mg/kg, po administered 24 hrs after 4 X 20 mg/kg, ip MPTP challenge measured after 2 hrs of compound administration for 2 mins (reference value: 73.3 +/- 2.3 locomotor acts); type: functional, C57Bl/6
Rattus norvegicus [21] = assay: Antiparkinsonian effect against MPTP-induced hypokinesia in Wistar rat assessed as time of locomotory activity at 20 mg/kg, po administered 30 days post 40 mg/kg, ip MPTP challenge measured on 30th day 2 hrs post compound administration for 2 mins (reference value: 69.7 +/- 2.1 sec)
Rattus norvegicus [22] = assay: Inhibition of haloperidol-induced catalepsy in Wistar rat at 20 mg/kg, po administered 10 mins before haloperidol challenge measured for 30 to 240 mins; type: functional, organism-based; parameters: dose 20 mg/kg
Outline: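 Male Wistar rats (six per group) were dosed po with 0.12 mmol/kg (20 mg/kg), and 10 min later received haloperidol 4.0 μmol/kg (1.5 mg/kg) ip in saline. Controls received haloperidol only. Immobility time on parallel bars was recorded at 30, 60, 120, 180 and 240 min at rt. Total catalepsy duration and % cataleptic animals were scored.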

Rattus norvegicus [23] = assay: Antiparkinsonian effect against MPTP-induced hypokinesia in Wistar rat assessed as number of upright postures at 20 mg/kg, po administered 30 days post 40 mg/kg, ip MPTP challenge measured on 30th day 2 hrs post compound administration for 2 mins (reference value: 14.6 +/- 1.8 upright postures)
Mus musculus [24] = assay: Antiparkinsonian effect against MPTP-induced hypokinesia in C57/BL6 mouse assessed as number of holes explored at 20 mg/kg, po administered 24 hrs after 4 X 20 mg/kg, ip MPTP challenge measured after 2 hrs of compound administration for 2 mins (reference value: 4.1 +/- 1.1 holes explored); type: functional, C57Bl/6

| SMILES | Activity (Mus musculus [1]) | Activity (Mus musculus [2]) | Activity (Mus musculus [3]) | Movement distance (Mus musculus [4]) | Time (Mus musculus [5]) | Activity (Mus musculus [6]) | other results |
| --- | --- | --- | --- | --- | --- | --- | --- |
| C=C(C)[C@@H]1CC=C(C)[C@@H](O)[C@H]1O | 4 | 3.5 | 64.9 | 212.4 cm | 45.5 s | 1.7 cm/s |  |
| C=C(C)[C@H]1CC=C(C)[C@@H](O)[C@H]1O | 7.9 | 8.1 | 82.4 | 257.7 cm | 56.6 s | 2.1 cm/s |  |
| N[C@@H](Cc1ccc(O)c(O)c1)C(=O)O [LEVODOPA] |  |  |  |  |  |  | Activity (Rattus norvegicus [7]): 4.6; Activity (Rattus norvegicus [8]): 9.6; Time (Rattus norvegicus [9]): 65.1 s; Activity (Rattus norvegicus [10]): 316.8 cm; Activity (Rattus norvegicus [11]): 86 |
| C=C(C)[C@@H]1CC=C(C)[C@H](O)[C@@H]1O | 1.7 | 0.9 | 28.5 | 55.9 cm | 15 s | 0.4 cm/s |  |
| C=C(C)[C@H]1CC=C(C)[C@H](O)[C@H]1O | 2.5 | 4.4 | 57.9 | 147.8 cm | 34.9 s | 1.1 cm/s |  |
| C=C(C)[C@H]1CC=C(C)[C@H](O)[C@@H]1O | 3.1 | 14.4 | 80.2 | 245.9 cm | 55.6 s | 1.2 cm/s |  |
| C=C(C)[C@@H]1CC=C(C)[C@H](O)[C@H]1O | 10.3 | 8.1 | 77.4 | 253.3 cm | 55.7 s | 2.1 cm/s |  |
| C=C(C)[C@@H]1CC=C(C)[C@@H](O)[C@@H]1O | 3.2 | 13.1 | 78.6 | 332.6 cm | 64 s | 2.7 cm/s | Activity (Mus musculus [12]): 439.6 cm; Activity (Mus musculus [13]): 3.6 cm/s; Activity (Mus musculus [14]): 14.8; Activity (Rattus norvegicus [15]): 4.3; Activity (Rattus norvegicus [16]): 81.9; Time (Mus musculus [17]): 74.8 s; Activity (Rattus norvegicus [18]): 305.6 cm; Activity (Rattus norvegicus [19]): 2.5 cm/s; Activity (Mus musculus [20]): 80.5; Time (Rattus norvegicus [21]): 62.6 s; inhibition (Rattus norvegicus [22]): Active; Activity (Rattus norvegicus [23]): 10.7; Activity (Mus musculus [24]): 6.5 |
| C=C(C)[C@H]1CC=C(C)[C@@H](O)[C@@H]1O | 4.7 | 3.9 | 65.5 | 158.8 cm | 46.9 s | 1.3 cm/s |  |
